# Bioassay records: PubChem, several laboratories
# NOD2 RIPK2 PPI = NOD2-RIPK2 binding disruptors in cells, primary screen, fluorescence, CHO cells, BLA complementation. Receptor-interacting serine/threonine-protein kinase 2 (Homo sapiens), O43353. CCF4 ratio. inhibition, % at 4.98 µM. actives 0.38% (n = 360,000). AID 624267, 2012; in the data active = inhibition above about 21%;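 also: 0% = vehicle only and 100% = reference blocker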
# Target sequence (O43353 whole entry, looked up): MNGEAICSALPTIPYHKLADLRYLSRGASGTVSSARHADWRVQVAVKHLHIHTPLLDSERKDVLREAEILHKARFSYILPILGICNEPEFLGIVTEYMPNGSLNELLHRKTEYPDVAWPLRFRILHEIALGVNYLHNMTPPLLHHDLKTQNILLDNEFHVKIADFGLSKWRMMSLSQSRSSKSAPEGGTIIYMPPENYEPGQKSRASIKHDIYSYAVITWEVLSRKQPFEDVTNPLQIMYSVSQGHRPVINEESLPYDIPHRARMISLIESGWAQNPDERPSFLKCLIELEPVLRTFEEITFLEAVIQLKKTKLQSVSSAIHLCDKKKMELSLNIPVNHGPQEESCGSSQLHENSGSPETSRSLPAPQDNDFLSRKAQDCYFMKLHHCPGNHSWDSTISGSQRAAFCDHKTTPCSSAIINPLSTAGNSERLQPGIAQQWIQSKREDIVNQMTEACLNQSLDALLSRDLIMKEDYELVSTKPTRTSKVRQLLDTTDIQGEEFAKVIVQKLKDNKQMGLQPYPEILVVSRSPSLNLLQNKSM
# XBP1 UPR activ = activators of adaptive XBP1 UPR arm, primary screen, cell-based, CHO-XBP1 luciferase reporter, luminescence, uHTS; actives 0.33% (n = 330,000); AID 463104, 2010; IRE1-XBP1 UPR activation; percent of tunicamycin response, DMSO as zero; activation, % at 20 µM;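 active = versus positive control, 20 µM dose yields 30% or more activation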;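 also: 100% = tunicamycin at 10 µg/mL and 0% = DMSO only wells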
#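 Material – CHO cell line with stable XBP1 luciferase reporter · Buffer or medium – F12 plus 10% FBS · Compound – single point, 20 µM final compound, 1% DMSO · Schedule – 16-18 h cell attachment at 37 °C, then 6 h compound exposure · Signal – Steady-Glo luminescence read · Benchmarks – high control tunicamycin 10 µg/mL final, low control DMSO vehicle only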
# TLR9-MyD88 inh = inhibitors of TLR9-MyD88 association in cells, primary screen, cell-based, CHO, BLA complementation, fluorescence; CCF4 FRET ratio; inhibition, % at 4.98 µM; actives 0.21% (n = 340,000);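 active = inhibition above the mean over all tested compounds plus 3 SD, cut at about 21% in these data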;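 also: 0% = DMSO only wells and 100% = clavulanate BLA inhibitor control wells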
# CHOP UPR activ = activators of apoptotic CHOP UPR arm, primary screen, cell-based, CHO-CHOP luciferase reporter, luminescence, uHTS | UPR activation; percent of tunicamycin response over DMSO baseline | activation, % at 10 µM | actives 0.34% (n = 330,000);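 active = at 10 µM dose, activation of 40% or more, normalized to positive control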;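 also: 100% = tunicamycin at 10 µg/mL and 0% = DMSO alone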
#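 Assay system: CHO cells with stable CHOP pathway luciferase reporter; Buffer or medium: F12 plus 10% serum; Times: 16-18 h cell attachment, then 6 h compound exposure, 37 °C; Signal: luciferase luminescence; Read-out basis: percent activation relative to tunicamycin control; Control set: tunicamycin high control, DMSO low control.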
# NOD2 RIPK2 conf = NOD2-RIPK2 binding disruptors, retest, confirmation, fluorescence, CHO cells, BLA complementation, triplicate; shares compounds with NOD2 RIPK2 PPI; CCF4 FRET; inhibition, % at 4.98 µM; actives 70% (n = 1,200); AID 624370, 2012;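 active = mean inhibition across replicates above a set limit taken from the earlier primary screen, cut at about 21% in these data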;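 also: 0% = DMSO-only wells and the high end = clavulanate BLA-blocked wells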
# BLA counter = NOD2-RIPK2 counterscreen BLA reporter activity. shares compounds with NOD2 RIPK2 PPI. CHO BLA reporter, CCF4 FRET ratio. inhibition, % at 4.98 µM. actives 57% (n = 1,200);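 active = mean inhibition above the low-control mean inhibition plus three low-control SD, cut at about 11% in these data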;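 also: 0% = DMSO only wells and 100% = clavulanate high control wells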
# The depositor's hits bear a star; nt = no result shown. This is a sample that favours compounds with a hit; in the whole collection about 3% have one here.
SMILES,NOD2 RIPK2 PPI,XBP1 UPR activ,TLR9-MyD88 inh,CHOP UPR activ,NOD2 RIPK2 conf,BLA counter
CCOC(=O)[C@]12Cc3cc(Cl)ccc3[C@H]1N(C(C)C)C(=O)c1ccccc12,30.5*,nt,nt,nt,66.8*,2.8
CCOC(=O)[C@]12Cc3cc(C)ccc3[C@H]1N(C)C(=O)c1ccccc12,-14.4,nt,nt,nt,nt,nt
CCOC(=O)[C@]12Cc3cc(Cl)ccc3[C@H]1N(C)C(=O)c1ccccc12,-13.6,nt,nt,nt,nt,nt
CCCCCN1C(=O)c2cc(OC)ccc2[C@@]2(C(=O)OCC)Cc3cc(Cl)ccc3[C@@H]12,45.7*,nt,nt,nt,44.0*,-1.9
CCOC(=O)[C@]12Cc3cc(OC)ccc3[C@H]1N(C1CCCCC1)C(=O)c1ccccc12,50.4*,nt,nt,nt,61.6*,0.0
CCOC(=O)[C@]12Cc3cc(OC)ccc3[C@H]1N(C)C(=O)c1ccccc12,-14.4,nt,nt,nt,nt,nt
CCOC(=O)[C@]12Cc3cc(Cl)ccc3[C@H]1N(C1CCCCC1)C(=O)c1ccccc12,66.1*,nt,nt,nt,68.0*,-0.2
COc1ccc(OCC(=O)N2CCCC(N3CCN(c4ccccc4C)CC3)C2)cc1 (configuration not stated),-9.1,-1.6,-0.2,1.7,nt,nt
COc1ccc(C[C@H]2NC[C@H](O)[C@H]2OC(C)=O)cc1,26.1*,-11.4,15.1,-6.9,29.1*,1.2
